Laboratory results taken from ChEMBL document CHEMBL3232870, “Discovery of 3-(4-methanesulfonylphenoxy)-N-[1-(2-methoxy-ethoxymethyl)-1H-pyrazol-3-yl]-5-(3-methylpyridin-2-yl)-benzamide as a novel glucokinase activator (GKA) for the treatment of type 2 diabetes mellitus” (Bioorg Med Chem, 2014).

Columns and labels:
[1] = Tmax in male Sprague-Dawley rat at 500 mg/kg, po measured on day 1; type: ADME, organism-based; set-up: dose 500 mg/kg, route oral; conditions: in vivo
Method in brief: (§1)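 Sprague–Dawley rats of both sexes, 5 weeks old at arrival, received daily oral gavage at 0, 250, 500 or 1000 mg/kg/day for 14 days. Vehicle was 0.5% methylcellulose at 10 mL/kg. Toxicokinetics were taken on Day 1 and Day 14. Necropsy was by Day 15. Testis was fixed in modified Davidson's fixative, paraffin-sectioned and H&E-stained, with histopathology on control and high-dose groups only.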

[2] = Cmax in male Sprague-Dawley rat at 500 mg/kg, po measured on day 14; type: ADME, organism-based; set-up: dose 500 mg/kg, route oral; conditions: in vivo
Method in brief: (§2)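 Sprague–Dawley rats, 5 weeks old at arrival, both sexes. Given the compound by oral gavage once daily for 14 days at 0, 250, 500 or 1000 mg/kg/day, with 0.5% methylcellulose as vehicle. Toxicokinetic parameters were determined on Day 1 and Day 14.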

MIN6 = experiment: Increase in 11 mM glucose-stimulated insulin secretion in mouse MIN6 cells measured for 1 hr by ELISA; type: functional
Salmonella typhimurium [3] = experiment: Cytotoxicity in Salmonella typhimurium TA98 at 1.5 to 5000 ug/plate in presence of S9 fraction; type: organism-based; conditions: salmonella enterica subsp. enterica serovar typhimurium
Method in brief: (§3)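 Ames reverse mutation test by direct plate incorporation in S. typhimurium TA98 and TA100, with or without Aroclor 1254-induced rat liver S9 mix. Compound in DMSO at 1.5–5000 µg/plate, plated in top agar, incubated 37 °C for about 50 h, then revertant colonies counted. Plates were checked for precipitation and cytotoxicity. A positive was a reproducible, dose-related increase in revertants of more than 2-fold.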

[4] = AUC (0 to t) in female Sprague-Dawley rat at 500 mg/kg, po measured on day 1; type: ADME, organism-based; set-up: dose 500 mg/kg, route oral; conditions: plasma; method in brief: as §2
Canis familiaris [5] = experiment: Toxicity in Beagle dog assessed as testicular effect administered repeated dose level of 300 mg/kg/day, po administered on days 3, 6 and 8 by hematoxylin and eosin staining-based microscopy; type: organism-based, Canis lupus familiaris; set-up: route oral; conditions: in vivo
Method in brief: (§4)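 Dogs received escalating oral doses of 100, 300 and 1000 mg/kg/day over 8 days (Days 3, 6 and 8 for each dose). Vehicle was 0.5% methylcellulose at 5 mL/kg. Two animals were necropsied at termination, and testes were fixed in modified Davidson's fixative, paraffin-embedded, H&E-stained and examined microscopically.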

Rattus norvegicus [6] = experiment: Toxicity in Sprague-Dawley rat assessed as seminiferous tubule vacuolation at 250 to 1000 mg/kg, po by hematoxylin and eosin staining-based microscopy; type: organism-based; set-up: dose 250-1000 mg/kg, route oral; conditions: in vivo; method in brief: as §1
Hepatocyte = experiment: Induction of 2-Deoxy-D-[3H]-glucose uptake in rat Hepatocytes using 5.5 mM glucose after 4 hrs by liquid scintillation counting; type: functional
Method in brief: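 Rat primary hepatocytes, isolated by collagenase liver perfusion, viability over 85%. Cells attached 36 h on collagen I in MEM with 10% FBS, then serum-starved 12 h. Incubated 4 h in serum-free MEM with 5.5 mM glucose and 2-deoxy-D-[3H]-glucose, with or without compound. Washed in ice-cold PBS, lysed in 0.1 N NaOH, scintillation counted, expressed as % increase over control.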

[7] = Elimination half life in Sprague-Dawley rat at 3 mg/kg, iv and 10 mg/kg, po; type: ADME, organism-based; conditions: in vivo, read-out: beta t1/2 (converted)
Method in brief: (§5)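 Male ICR mice and 7-week-old SD rats received a 3 mg/kg intravenous bolus or a 10 mg/kg oral gavage dose. Plasma was deproteinized with acetonitrile (2 volumes) and compound measured by HPLC. Parameters came from noncompartmental analysis.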

[8] = Cmax in male Sprague-Dawley rat at 1000 mg/kg, po measured on day 1; type: ADME, organism-based; set-up: dose 1000 mg/kg, route oral; conditions: in vivo; method in brief: as §2
[9] = Apparent permeability of the compound by PAMPA; type: physicochemical
[10] = AUC (0 to t) in male Sprague-Dawley rat at 1000 mg/kg, po measured on day 14; type: ADME, organism-based; set-up: dose 1000 mg/kg, route oral; conditions: plasma; method in brief: as §2
[11] = Cmax in female Sprague-Dawley rat at 1000 mg/kg, po measured on day 14; type: ADME, organism-based; set-up: dose 1000 mg/kg, route oral; conditions: in vivo; method in brief: as §2
[12] = Tmax in male Sprague-Dawley rat at 250 mg/kg, po measured on day 14; type: ADME, organism-based; set-up: dose 250 mg/kg, route oral; conditions: in vivo; method in brief: as §1
[13] = AUC (0 to t) in male Sprague-Dawley rat at 500 mg/kg, po measured on day 1; type: ADME, organism-based; set-up: dose 500 mg/kg, route oral; conditions: plasma; method in brief: as §2
Rattus norvegicus [14] = experiment: Toxicity in Sprague-Dawley rat assessed as seminiferous tubule degeneration at 250 to 1000 mg/kg, po by hematoxylin and eosin staining-based microscopy; type: organism-based; set-up: dose 250-1000 mg/kg, route oral; conditions: in vivo; method in brief: as §1
[15] = Tmax in male Sprague-Dawley rat at 500 mg/kg, po measured on day 14; type: ADME, organism-based; set-up: dose 500 mg/kg, route oral; conditions: in vivo; method in brief: as §1
[16] = AUC (0 to t) in male Sprague-Dawley rat at 250 mg/kg, po measured on day 14; type: ADME, organism-based; set-up: dose 250 mg/kg, route oral; conditions: plasma; method in brief: as §2
[17] = Tmax in ICR mouse at 3 mg/kg, iv and 10 mg/kg, po; type: ADME, organism-based; conditions: in vivo
Method in brief: (§6)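 Male ICR mice and 7-week-old SD rats received a 3 mg/kg iv bolus or a 10 mg/kg oral gavage dose. Plasma was precipitated with 2 volumes of acetonitrile and analysed by HPLC. Parameters came from noncompartmental analysis.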

[18] = Tmax in female Sprague-Dawley rat at 500 mg/kg, po measured on day 14; type: ADME, organism-based; set-up: dose 500 mg/kg, route oral; conditions: in vivo; method in brief: as §1
[19] = Cmax in ICR mouse at 3 mg/kg, iv and 10 mg/kg, po; type: ADME, organism-based; conditions: in vivo; method in brief: as §5
[20] = Increase in 11 mM glucose-stimulated insulin secretion in Sprague-Dawley rat Pancreatic islet measured for 1 hr by ELISA; type: functional
Method in brief: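 Islets isolated from male Sprague–Dawley rat pancreas, five per well. Islets were pre-incubated 30 min in HEPES-buffered Krebs–Ringer buffer (pH 7.4) with low glucose, then moved to the same buffer with glucose (11 mM) plus test compound. Static incubation ran at 37 °C in a shaking waterbath under 5% CO₂. Buffer was sampled at 1 h, insulin measured by ELISA, and reported as % increase versus control.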

[21] = Tmax in male Sprague-Dawley rat at 1000 mg/kg, po measured on day 1; type: ADME, organism-based; set-up: dose 1000 mg/kg, route oral; conditions: in vivo; method in brief: as §1
Salmonella typhimurium [22] = experiment: Cytotoxicity in Salmonella typhimurium TA100 at 1.5 to 5000 ug/plate in absence of S9 fraction; type: organism-based; conditions: salmonella enterica subsp. enterica serovar typhimurium; method in brief: as §3
[23] = Metabolic stability in dog liver microsomes assessed as compound remaining after 1 hr relative to control; type: ADME, Canis lupus familiaris; conditions: read-out: Stability
Method in brief: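 Liver microsomes from mouse, dog or human were incubated with compound for 1 h, and the percentage of compound remaining was determined.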

Salmonella typhimurium [24] = experiment: Genotoxicity in Salmonella typhimurium TA98 assessed as increase in number of revertants at 1.5 to 5000 ug/plate by Ames test in absence of S9 fraction; type: toxicity, organism-based; conditions: salmonella enterica subsp. enterica serovar typhimurium; method in brief: as §3
[25] = Tmax in male Sprague-Dawley rat at 250 mg/kg, po measured on day 1; type: ADME, organism-based; set-up: dose 250 mg/kg, route oral; conditions: in vivo; method in brief: as §1
[26] = Clearance in ICR mouse at 3 mg/kg, iv and 10 mg/kg, po; type: ADME, organism-based; conditions: in vivo; method in brief: as §5
Canis familiaris [27] = experiment: Toxicity in Beagle dog assessed as testicular effect administered repeated dose level of 100 mg/kg/day, po administered on days 3, 6 and 8 by hematoxylin and eosin staining-based microscopy; type: organism-based, Canis lupus familiaris; set-up: route oral; conditions: in vivo; method in brief: as §4
[28] = Volume of distribution at steady state in ICR mouse at 3 mg/kg, iv and 10 mg/kg, po; type: ADME, organism-based; conditions: in vivo, read-out: Vdss; method in brief: as §6
[29] = Cmax in female Sprague-Dawley rat at 250 mg/kg, po measured on day 1; type: ADME, organism-based; set-up: dose 250 mg/kg, route oral; conditions: in vivo; method in brief: as §2
[30] = Tmax in female Sprague-Dawley rat at 250 mg/kg, po measured on day 14; type: ADME, organism-based; set-up: dose 250 mg/kg, route oral; conditions: in vivo; method in brief: as §1

COCCOCn1ccc(NC(=O)c2cc(Oc3ccc(S(C)(=O)=O)cc3)cc(-c3ncccc3C)c2)n1
Tmax [1]: 3.7 h | Cmax [2]: 2800 ng/mL | fold change (FC) (MIN6): 9 | Activity (Salmonella typhimurium [3]): Non-toxic | AUC(0-t) [4]: 19800 ng·h/mL | Activity (Canis familiaris [5]): Non-toxic | Activity (Rattus norvegicus [6]): Non-toxic | fold change (FC) (Hepatocyte): 2.23 | half-life [7]: 0.3 h | Cmax [8]: 4250 ng/mL | Papp [9]: 2.62 ×10⁻⁶ cm/s | AUC(0-t) [10]: 25000 ng·h/mL | Cmax [11]: 5210 ng/mL | Tmax [12]: 3 h | AUC(0-t) [13]: 16900 ng·h/mL | Activity (Rattus norvegicus [14]): Non-toxic | Tmax [15]: 3 h | AUC(0-t) [16]: 8180 ng·h/mL | Tmax [17]: 0.25 h | Tmax [18]: 1.3 h | Cmax [19]: 11700 ng/mL | fold change (FC) [20]: 3 | Tmax [21]: 4 h | Activity (Salmonella typhimurium [22]): Non-toxic | remaining at 1 h [23]: > 60% | Activity (Salmonella typhimurium [24]): Non-toxic | Tmax [25]: 2.7 h | clearance [26]: 3.33 mL/min/kg | Activity (Canis familiaris [27]): Non-toxic | Vd [28]: 0.18 L/kg | Cmax [29]: 3450 ng/mL | Tmax [30]: 1.3 h
